Measured values from ChEMBL document CHEMBL3351402, “An efficient synthesis and biological screening of benzofuran and benzo[d]isothiazole derivatives for Mycobacterium tuberculosis DNA GyrB inhibition” (Bioorg Med Chem, 2014).
In brackets after ≈: the same amount, converted by molar mass.

What was measured:
[1] = Cytotoxicity against mouse RAW264.7 cells assessed as reduction in cell viability at 100 uM after 72 hrs by MTT assay; type: cell-based; conditions: read-out: INH
Outline: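 RAW 264.7 mouse macrophages exposed to compound at 100 µM for 72 h. Viability measured by MTT conversion to formazan, with absorbance at 560 nm after 10 min incubation. Reported as percent inhibition.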

[2] = target: DNA gyrase subunit A/DNA gyrase subunit B (Mycobacterium tuberculosis (strain ATCC 25618 / H37Rv), UniProt P9WG45+P9WG47); assay: Inhibition of Mycobacterium tuberculosis DNA gyrase using relaxed pBR322 as substrate after 30 mins by supercoiling assay
DNA gyrase subunit B = DNA gyrase subunit B (Mycobacterium smegmatis, UniProt P0C559); assay: Inhibition of purified Mycobacterium smegmatis GyrB at 50 to 100 uM after 100 mins by ATPase assay; set-up: species or system Mycolicibacterium smegmatis
[3] = tested on: Mycobacterium tuberculosis; assay: Antimicrobial activity against Mycobacterium tuberculosis H37Rv after 7 days by MABA assay; type: functional; conditions: 168 h
Outline: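 M. tuberculosis H37Rv inoculum from fresh LJ medium, resuspended in 7H9 broth (0.1% casitone, 0.5% glycerol, OADC), adjusted to McFarland No. 1 and diluted 1:20. Serial two-fold drug dilutions in 7H9-S. Drug-free and sterile controls. Incubated 7 days at 37 °C, then Alamar blue added and plates re-incubated overnight. MIC = lowest concentration preventing the blue-to-pink change.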

[4] = target: DNA gyrase subunit B (Mycobacterium smegmatis) (UniProt P0C559); assay: Inhibition of purified Mycobacterium smegmatis GyrB ATPase activity at 50 to 100 uM after 100 mins by ATPase assay; conditions: Mycolicibacterium smegmatis
Outline: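 M. smegmatis GyrB expressed in BL21(DE3)pLysS, IPTG-induced (0.1 mM final), then Ni-NTA purified. Started with MgCl2, 100 min at room temperature. Released phosphate read at 635 nm.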

[5] = target: DNA gyrase subunit A/DNA gyrase subunit B (Mycobacterium tuberculosis (strain ATCC 25618 / H37Rv)) (UniProt P9WG45+P9WG47); assay: Binding affinity to Mycobacterium tuberculosis DNA gyrase by differential scanning fluorimetry
Outline: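 Thermal shift assay with native GyrB protein. Reaction of 15 µL: assay buffer (50 mM Tris pH 7.4, 1 mM EDTA, 5 mM DTT), GyrB protein (1.5 mg/mL) and Sypro orange dye (1:100). Heated stepwise from 25 °C to 100 °C at 0.6 °C/min. Tm read from dye fluorescence. Shift in Tm of the ligand complex compared with the native protein Tm.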

Chain of DNA gyrase subunit B (P0C559 whole entry): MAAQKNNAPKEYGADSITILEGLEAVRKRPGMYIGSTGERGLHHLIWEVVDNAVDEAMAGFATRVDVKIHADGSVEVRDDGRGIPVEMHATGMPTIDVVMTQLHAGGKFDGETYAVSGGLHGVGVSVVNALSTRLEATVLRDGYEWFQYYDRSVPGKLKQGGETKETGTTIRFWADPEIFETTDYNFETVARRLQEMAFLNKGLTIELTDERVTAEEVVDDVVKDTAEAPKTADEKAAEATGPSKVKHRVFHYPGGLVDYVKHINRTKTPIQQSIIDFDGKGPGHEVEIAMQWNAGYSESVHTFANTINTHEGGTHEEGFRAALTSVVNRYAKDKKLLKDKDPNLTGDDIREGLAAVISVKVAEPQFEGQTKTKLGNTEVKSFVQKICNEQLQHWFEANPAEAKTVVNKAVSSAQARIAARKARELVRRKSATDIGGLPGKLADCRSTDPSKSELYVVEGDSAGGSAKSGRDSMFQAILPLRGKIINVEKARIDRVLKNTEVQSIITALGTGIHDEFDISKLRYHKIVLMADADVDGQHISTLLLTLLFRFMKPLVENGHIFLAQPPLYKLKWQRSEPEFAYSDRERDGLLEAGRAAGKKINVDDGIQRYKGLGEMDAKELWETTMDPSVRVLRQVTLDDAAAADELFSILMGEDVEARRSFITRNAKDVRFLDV
Chain of DNA gyrase subunit A/DNA gyrase subunit B (P9WG45 whole entry): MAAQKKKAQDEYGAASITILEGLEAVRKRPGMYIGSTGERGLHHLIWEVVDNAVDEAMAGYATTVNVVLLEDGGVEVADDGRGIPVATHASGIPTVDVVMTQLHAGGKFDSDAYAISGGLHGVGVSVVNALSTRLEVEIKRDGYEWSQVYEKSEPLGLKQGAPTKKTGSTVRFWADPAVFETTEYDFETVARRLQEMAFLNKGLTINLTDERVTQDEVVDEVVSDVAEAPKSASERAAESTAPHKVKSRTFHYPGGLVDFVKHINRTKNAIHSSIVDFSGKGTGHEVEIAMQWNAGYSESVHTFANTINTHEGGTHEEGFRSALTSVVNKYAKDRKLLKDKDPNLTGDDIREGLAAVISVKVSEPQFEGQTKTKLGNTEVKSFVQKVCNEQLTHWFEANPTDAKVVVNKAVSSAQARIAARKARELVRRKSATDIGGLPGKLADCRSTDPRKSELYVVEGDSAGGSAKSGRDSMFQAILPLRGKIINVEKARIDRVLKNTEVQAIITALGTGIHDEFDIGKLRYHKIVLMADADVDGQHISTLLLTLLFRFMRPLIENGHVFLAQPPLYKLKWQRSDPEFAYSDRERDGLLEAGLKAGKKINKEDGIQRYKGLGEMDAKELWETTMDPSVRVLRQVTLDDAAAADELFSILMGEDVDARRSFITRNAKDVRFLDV
Chain of DNA gyrase subunit A/DNA gyrase subunit B (P9WG47 whole entry): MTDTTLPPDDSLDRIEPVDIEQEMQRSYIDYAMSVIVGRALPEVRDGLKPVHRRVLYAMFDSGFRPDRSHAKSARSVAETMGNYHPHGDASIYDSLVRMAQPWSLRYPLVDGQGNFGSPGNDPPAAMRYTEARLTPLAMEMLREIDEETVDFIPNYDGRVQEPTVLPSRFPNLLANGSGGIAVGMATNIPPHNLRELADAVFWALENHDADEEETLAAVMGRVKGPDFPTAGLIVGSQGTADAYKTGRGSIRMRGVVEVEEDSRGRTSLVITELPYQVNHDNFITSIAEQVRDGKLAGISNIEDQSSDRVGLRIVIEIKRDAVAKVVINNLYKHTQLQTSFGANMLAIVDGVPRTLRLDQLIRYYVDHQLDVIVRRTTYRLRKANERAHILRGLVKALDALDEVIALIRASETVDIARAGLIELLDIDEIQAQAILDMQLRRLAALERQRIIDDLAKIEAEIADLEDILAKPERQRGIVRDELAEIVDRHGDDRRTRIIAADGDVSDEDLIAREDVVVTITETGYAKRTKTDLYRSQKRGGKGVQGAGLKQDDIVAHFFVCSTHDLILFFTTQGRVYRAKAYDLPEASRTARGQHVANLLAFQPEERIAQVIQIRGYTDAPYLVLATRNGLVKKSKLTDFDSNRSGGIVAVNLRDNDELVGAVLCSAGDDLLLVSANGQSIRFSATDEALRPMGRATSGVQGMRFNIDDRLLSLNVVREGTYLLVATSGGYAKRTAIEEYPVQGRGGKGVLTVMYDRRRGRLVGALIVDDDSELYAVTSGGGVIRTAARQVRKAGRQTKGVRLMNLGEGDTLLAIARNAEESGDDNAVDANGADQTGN
Chain of DNA gyrase subunit B (Mycobacterium smegmatis) (P0C559 2-675 limits assumed): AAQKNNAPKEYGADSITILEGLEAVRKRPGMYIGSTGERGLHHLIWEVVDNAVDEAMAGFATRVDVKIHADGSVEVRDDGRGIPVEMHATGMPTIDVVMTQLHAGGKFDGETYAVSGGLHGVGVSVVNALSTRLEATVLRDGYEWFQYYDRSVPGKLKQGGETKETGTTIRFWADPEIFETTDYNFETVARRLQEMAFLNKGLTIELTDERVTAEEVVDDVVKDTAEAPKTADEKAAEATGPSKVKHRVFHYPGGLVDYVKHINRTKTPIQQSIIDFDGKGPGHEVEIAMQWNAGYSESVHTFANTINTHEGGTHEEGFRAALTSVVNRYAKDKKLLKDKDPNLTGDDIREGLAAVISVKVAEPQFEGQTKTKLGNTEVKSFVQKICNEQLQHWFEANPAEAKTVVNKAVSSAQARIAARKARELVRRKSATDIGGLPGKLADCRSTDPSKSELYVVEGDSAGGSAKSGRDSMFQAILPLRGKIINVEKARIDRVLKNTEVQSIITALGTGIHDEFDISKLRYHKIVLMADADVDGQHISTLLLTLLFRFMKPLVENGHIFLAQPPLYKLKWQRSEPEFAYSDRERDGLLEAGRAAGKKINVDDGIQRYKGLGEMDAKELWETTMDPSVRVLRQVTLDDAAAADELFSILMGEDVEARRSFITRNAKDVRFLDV

Structure (SMILES) | cytotoxicity at 72 h, 100 µM [1] [%] | IC50 [2] [µM] | IC50 (DNA gyrase subunit B) [µM] | MIC [3] [µM] | inhibition [4] [%] | Tm [5] [°C]
CCOC(=O)c1cc2cc(N3CCN(C(=S)Nc4ccc(OC)cc4)CC3)ccc2o1 | 20.6 | 19.8 | 24.4 | 16.2 (≈ 7.14 µg/mL) |  | 
COc1ccc(NC(=S)N2CCN(c3nsc4ccccc34)CC2)cc1 | 19 | 1.05 | 2.86 | 3.54 (≈ 1.36 µg/mL) | > 60 | 
S=C(Nc1ccccc1)N1CCN(c2nsc3ccccc23)CC1 | 39.3 | 3.9 | 9.14 | 15.2 (≈ 5.4 µg/mL) | > 60 | 
O=[N+]([O-])c1ccc(NC(=S)N2CCN(c3nsc4ccccc34)CC2)cc1 | 27.6 | 0.83 | 1.81 | 13.7 (≈ 5.48 µg/mL) | > 60 | 
CCOC(=O)c1cc2cc(N3CCN(C(=O)NCc4ccccc4)CC3)ccc2o1 | 40.9 | 3.12 | 4.32 | 35.5 (≈ 14.4 µg/mL) | > 60 | 
CCOC(=O)c1cc2cc(N3CCN(C(=O)Nc4ccc(Cl)cc4)CC3)ccc2o1 | 19.2 | 18.2 | 20.7 | 16.8 (≈ 7.17 µg/mL) |  | 
O=C(Nc1ccc([N+](=O)[O-])cc1)N1CCN(c2nsc3ccccc23)CC1 | 20.9 | 12.2 | 27.1 | 28.5 (≈ 10.9 µg/mL) |  | 
CCOC(=O)c1cc2cc(N3CCN(C(=O)Nc4ccc(C(C)=O)cc4)CC3)ccc2o1 | 21.6 | 3.55 | 7.86 | 83.5 (≈ 36.4 µg/mL) | > 60 | 
O=C(Nc1ccc(Cl)cc1)N1CCN(c2nsc3ccccc23)CC1 | 20.3 | 0.42 | 1.77 | 3.44 (≈ 1.28 µg/mL) | > 60 | 46.1
CCOC(=O)c1cc2cc(N3CCN(C(=O)Nc4ccc(OC)cc4)CC3)ccc2o1 | 19.9 | 7.33 | 8.19 | 4.24 (≈ 1.8 µg/mL) | > 60 | 
O=C(Nc1ccccc1)N1CCN(c2nsc3ccccc23)CC1 | 27 | 4.59 | 19.9 | 68.9 (≈ 23.3 µg/mL) |  | 
CCOC(=O)c1cc2cc(N3CCN(C(=S)NCc4ccccc4)CC3)ccc2o1 | 45.8 | 9.1 | 20.4 | 33.9 (≈ 14.4 µg/mL) |  | 
COc1ccc(NC(=O)N2CCN(c3nsc4ccccc34)CC2)cc1 | 37.6 | 12.2 | 26.2 | 14.7 (≈ 5.42 µg/mL) |  | 
S=C(NCc1ccccc1)N1CCN(c2nsc3ccccc23)CC1 | 19.1 | > 25 | 46 | 14.7 (≈ 5.42 µg/mL) |  | 
CC1COc2c(N3CCN(C)CC3)c(F)cc3c(=O)c(C(=O)O)cn1c23 (stereo not given) [OFLOXACIN] |  |  |  | 2.16 (≈ 0.781 µg/mL) |  | 
CC(=O)c1ccc(NC(=S)N2CCN(c3nsc4ccccc34)CC2)cc1 | 40.7 | 8.4 | 11.1 | 13.8 (≈ 5.48 µg/mL) |  | 

Structure (SMILES) | cytotoxicity at 72 h, 100 µM [1] [%] | IC50 [2] [µM] | IC50 (DNA gyrase subunit B) [µM] | MIC [3] [µM] | inhibition [4] [%] | Tm [5] [°C]
O=C(NCc1ccc(Cl)cc1)N1CCN(c2nsc3ccccc23)CC1 | 29.1 | 3.55 | 6.88 | 14.1 (≈ 5.46 µg/mL) | > 60 | 
CCOC(=O)c1cc2cc(N3CCN(C(=S)NCc4ccc(Cl)cc4)CC3)ccc2o1 | 41.5 | 11.3 | 29.9 | 62 (≈ 28.4 µg/mL) |  | 
CCOC(=O)c1cc2cc(N3CCN(C(=S)Nc4ccc([N+](=O)[O-])cc4)CC3)ccc2o1 | 25.8 | 10.6 | 12.9 | 62.6 (≈ 28.4 µg/mL) | > 60 | 
CCOC(=O)c1cc2cc(N3CCN(C(=S)Nc4ccc(Cl)cc4)CC3)ccc2o1 | 30 | 13.2 | 35.2 | 16.1 (≈ 7.13 µg/mL) |  | 
S=C(Nc1ccc(Cl)cc1)N1CCN(c2nsc3ccccc23)CC1 | 44.2 | 4.21 | 9.32 | 3.51 (≈ 1.37 µg/mL) | > 60 | 
O=C(NCc1ccccc1)N1CCN(c2nsc3ccccc23)CC1 | 30.2 | 1.18 | 2.36 | 1.9 (≈ 0.67 µg/mL) | > 60 | 
CCOC(=O)c1cc2cc(N3CCN(C(=S)Nc4ccccc4)CC3)ccc2o1 | 22.9 | 7.2 | 15.6 | 35.3 (≈ 14.4 µg/mL) |  | 
CO[C@H]1/C=C/O[C@@]2(C)Oc3c(C)c(O)c4c(O)c(c(/C=N/N5CCN(C)CC5)c(O)c4c3C2=O)NC(=O)/C(C)=C\C=C\[C@H](C)[C@H](O)[C@@H](C)[C@@H](O)[C@@H](C)[C@H](OC(C)=O)[C@@H]1C [RIFAMPIN] |  |  |  | 0.23 (≈ 0.189 µg/mL) |  | 
CC[C@@H](CO)NCCN[C@@H](CC)CO [ETHAMBUTOL] |  |  |  | 0.66 (≈ 0.135 µg/mL) |  | 
NNC(=O)c1ccncc1 [ISONIAZID] |  |  |  | 0.66 (≈ 0.0905 µg/mL) |  | 
S=C(NCc1ccc(Cl)cc1)N1CCN(c2nsc3ccccc23)CC1 | 25.9 | 4.4 | 11.3 | 6.82 (≈ 2.75 µg/mL) |  | 
CCOC(=O)c1cc2cc(N3CCN(C(=S)Nc4ccc(C(C)=O)cc4)CC3)ccc2o1 | 21.2 | 16.9 | 27.3 | 31.5 (≈ 14.2 µg/mL) |  | 
CCOC(=O)c1cc2cc(N3CCN(C(=O)Nc4ccccc4)CC3)ccc2o1 | 21.3 | 7.14 | 16.9 | 92.6 (≈ 36.4 µg/mL) |  | 
CC(=O)c1ccc(NC(=O)N2CCN(c3nsc4ccccc34)CC2)cc1 | 20.2 | 9.51 | 29.3 | 28.7 (≈ 10.9 µg/mL) |  | 
CCOC(=O)c1cc2cc(N3CCN(C(=O)Nc4ccc([N+](=O)[O-])cc4)CC3)ccc2o1 | 19.6 | 2.93 | 5.07 | 16.3 (≈ 7.15 µg/mL) | > 60 | 
CCOC(=O)c1cc2cc(N3CCN(C(=O)NCc4ccc(Cl)cc4)CC3)ccc2o1 | 21.6 | 1.61 | 2.97 | 64.6 (≈ 28.6 µg/mL) | > 60 | 
